Experimental data reported in ChEMBL document CHEMBL4715684, “Computer-aided discovery of phenylpyrazole based amides as potent S6K1 inhibitors” (RSC Med Chem, 2020).

Assays:
[1] = molecular target: Ribosomal protein S6 kinase beta-1 (Homo sapiens, UniProt P23443); assay: Inhibition of human S6K1 using KKRNRTLTK peptide substrate by radiometric assay
[2] = Metabolic stability in rat liver microsomes assessed as half life; assay type: ADME, Microsome
Summary of the method: (§1)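 Half-life in human or rat liver microsomes, reported as the mean of three experiments with errors within 30% of the mean.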

[3] = molecular target: CYP2C9 (Homo sapiens, UniProt P11712); assay: Inhibition of human CYP2C9 using tolubutamide as substrate at 10 uM by cocktail inhibition assay; assay type: ADME; details: probe tolubutamide
Summary of the method: (§2)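 Cocktail P450 assay measuring marker metabolism with and without 10 µM test compound: CYP1A2 phenacetin […] to acetaminophen, CYP2C9 tolbutamide to hydroxytolbutamide, CYP2D6 bufuralol to […], CYP3A4 midazolam to 1'-hydroxymidazolam. Each substrate was at about its Km. Isoform-specific inhibitors were run as system controls. Values are means of three experiments, with errors within 30% of the mean.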

[4] = Oral bioavailability in Sprague-Dawley rat at 2 mg/kg measured upto 8 hrs by LC/MS/MS analysis; assay type: ADME, organism-based; details: in vivo
Summary of the method: (§3)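 Sprague Dawley rats were dosed with compound in a generic formulation at 1 mg mL-1, either 1 mg kg-1 iv into the femoral vein or 2 mg kg-1 by oral gavage. Blood was drawn at 5, 15, 30 min and 1, 2, 4, 6, 8 h into EDTA, and plasma was obtained by centrifugation. Plasma was precipitated with acetonitrile containing internal standard, then analysed by C18 LC-MS/MS (positive MRM) against internal-standard peak areas. Data were fitted with an IV bolus model.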

[5] = molecular target: CYP2D6 (Homo sapiens, UniProt P10635); assay: Inhibition of human CYP2D6 using bufuralol as substrate at 10 uM by cocktail inhibition assay; assay type: ADME; details: probe bufuralol; summary of the method: as §2
[6] = Metabolic stability in human liver microsomes assessed as half life; assay type: ADME, Microsome; summary of the method: as §1
[7] = Clearance in Sprague-Dawley rat at 1 mg/kg, iv measured upto 8 hrs by LC/MS/MS analysis; assay type: ADME, organism-based; details: in vivo; summary of the method: as §3
[8] = molecular target: CYP3A4 (Homo sapiens, UniProt P08684); assay: Inhibition of human CYP3A4 using midazolam as substrate at 10 uM by cocktail inhibition assay; assay type: ADME; details: probe midazolam; summary of the method: as §2
[9] = Half life in Sprague-Dawley rat at 1 mg/kg, iv measured upto 8 hrs by LC/MS/MS analysis; assay type: ADME, organism-based; details: in vivo; summary of the method: as §3
[10] = Cmax in Sprague-Dawley rat at 2 mg/kg, po measured upto 8 hrs by LC/MS/MS analysis; assay type: ADME, organism-based; design: route oral, dose 2 mg/kg, time <=8; details: in vivo; summary of the method: as §3
[11] = Volume of distribution in Sprague-Dawley rat at 1 mg/kg, iv measured upto 8 hrs by LC/MS/MS analysis; assay type: ADME, organism-based; details: in vivo; summary of the method: as §3
[12] = molecular target: T1, CYP1A2 (Homo sapiens, UniProt P05177); assay: Inhibition of human CYP1A2 using phenacetin as substrate at 10 uM by cocktail inhibition assay; assay type: ADME; details: probe phenacetin; summary of the method: as §2
T1 sequence (P05177 whole entry): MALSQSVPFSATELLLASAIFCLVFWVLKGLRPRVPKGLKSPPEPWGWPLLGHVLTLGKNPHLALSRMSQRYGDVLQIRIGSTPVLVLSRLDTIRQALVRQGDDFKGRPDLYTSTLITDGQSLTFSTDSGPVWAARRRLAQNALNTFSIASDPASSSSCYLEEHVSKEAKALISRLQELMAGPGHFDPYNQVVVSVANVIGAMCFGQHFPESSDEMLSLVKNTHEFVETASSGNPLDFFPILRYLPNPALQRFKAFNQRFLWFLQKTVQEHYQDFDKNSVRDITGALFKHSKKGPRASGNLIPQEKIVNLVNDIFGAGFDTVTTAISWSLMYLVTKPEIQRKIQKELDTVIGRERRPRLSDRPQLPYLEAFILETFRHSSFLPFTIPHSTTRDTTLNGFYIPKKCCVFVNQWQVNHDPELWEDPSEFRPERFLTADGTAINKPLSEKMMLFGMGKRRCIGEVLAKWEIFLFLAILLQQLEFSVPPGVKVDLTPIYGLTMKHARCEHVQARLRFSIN

[13] = AUC in Sprague-Dawley rat at 1 mg/kg, iv measured upto 8 hrs by LC/MS/MS analysis; assay type: ADME, organism-based; design: route intravenous, dose 1 mg/kg, time <=8; details: in vivo; summary of the method: as §3

Ribosomal protein S6 kinase beta-1, sequence (P23443 whole entry): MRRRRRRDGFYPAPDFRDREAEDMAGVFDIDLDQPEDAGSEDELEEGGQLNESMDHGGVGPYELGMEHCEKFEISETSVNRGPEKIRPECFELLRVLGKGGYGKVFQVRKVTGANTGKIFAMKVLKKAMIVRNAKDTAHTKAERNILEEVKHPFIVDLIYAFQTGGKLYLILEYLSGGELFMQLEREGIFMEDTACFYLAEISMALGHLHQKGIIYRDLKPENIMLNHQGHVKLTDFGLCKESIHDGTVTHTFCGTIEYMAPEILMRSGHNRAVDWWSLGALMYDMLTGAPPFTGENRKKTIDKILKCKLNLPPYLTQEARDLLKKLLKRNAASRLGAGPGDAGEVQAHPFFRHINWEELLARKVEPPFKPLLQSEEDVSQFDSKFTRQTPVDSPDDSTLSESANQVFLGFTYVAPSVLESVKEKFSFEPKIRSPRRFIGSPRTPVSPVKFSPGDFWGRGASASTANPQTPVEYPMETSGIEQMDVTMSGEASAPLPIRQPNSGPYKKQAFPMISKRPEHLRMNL
CYP2C9, sequence (P11712 whole entry, canonical isoform): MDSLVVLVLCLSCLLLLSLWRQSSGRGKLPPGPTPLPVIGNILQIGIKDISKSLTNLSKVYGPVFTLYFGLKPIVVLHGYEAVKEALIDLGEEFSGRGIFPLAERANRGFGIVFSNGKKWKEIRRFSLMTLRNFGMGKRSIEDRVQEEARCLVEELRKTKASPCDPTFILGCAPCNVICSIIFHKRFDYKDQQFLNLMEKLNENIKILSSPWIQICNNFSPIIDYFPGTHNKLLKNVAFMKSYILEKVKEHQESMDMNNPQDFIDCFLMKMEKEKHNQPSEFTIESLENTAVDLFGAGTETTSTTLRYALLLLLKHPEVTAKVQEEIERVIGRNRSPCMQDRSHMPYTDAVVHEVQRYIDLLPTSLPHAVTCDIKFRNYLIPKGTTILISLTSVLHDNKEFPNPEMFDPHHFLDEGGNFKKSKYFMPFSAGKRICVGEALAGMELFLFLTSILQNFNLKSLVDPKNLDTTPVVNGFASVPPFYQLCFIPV
CYP3A4, sequence (P08684 whole entry): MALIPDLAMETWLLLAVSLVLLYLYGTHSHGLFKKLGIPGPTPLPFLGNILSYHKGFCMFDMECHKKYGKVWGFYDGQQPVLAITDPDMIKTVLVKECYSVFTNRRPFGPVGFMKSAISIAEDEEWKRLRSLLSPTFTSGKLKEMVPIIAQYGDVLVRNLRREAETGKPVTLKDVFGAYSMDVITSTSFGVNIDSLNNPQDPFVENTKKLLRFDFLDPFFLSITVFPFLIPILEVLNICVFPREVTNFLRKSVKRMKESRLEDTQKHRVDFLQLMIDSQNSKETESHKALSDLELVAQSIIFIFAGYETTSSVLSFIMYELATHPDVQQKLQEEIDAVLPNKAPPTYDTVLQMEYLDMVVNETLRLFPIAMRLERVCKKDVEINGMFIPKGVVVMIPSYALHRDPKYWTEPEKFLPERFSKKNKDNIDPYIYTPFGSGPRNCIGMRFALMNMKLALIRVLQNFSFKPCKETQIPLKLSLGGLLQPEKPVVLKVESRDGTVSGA
CYP2D6, sequence (P10635 whole entry): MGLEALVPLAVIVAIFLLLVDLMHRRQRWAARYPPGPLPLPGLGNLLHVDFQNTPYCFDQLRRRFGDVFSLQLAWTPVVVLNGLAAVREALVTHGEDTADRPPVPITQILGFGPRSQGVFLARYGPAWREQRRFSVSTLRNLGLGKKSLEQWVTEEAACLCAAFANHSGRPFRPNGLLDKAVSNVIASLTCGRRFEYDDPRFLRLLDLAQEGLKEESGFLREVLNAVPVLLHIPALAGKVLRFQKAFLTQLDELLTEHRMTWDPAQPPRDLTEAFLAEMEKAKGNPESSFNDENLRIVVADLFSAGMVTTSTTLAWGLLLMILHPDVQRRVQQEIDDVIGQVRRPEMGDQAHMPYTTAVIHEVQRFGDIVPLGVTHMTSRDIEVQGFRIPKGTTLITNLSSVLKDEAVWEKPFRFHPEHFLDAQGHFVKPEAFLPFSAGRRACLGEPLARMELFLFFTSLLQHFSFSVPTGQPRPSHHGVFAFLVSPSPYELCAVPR

Row | IC50 [1] | half-life [2] | inhibition at 10 µM [3] | bioavailability [4] | inhibition at 10 µM [5] | half-life [6] | clearance [7] | inhibition at 10 µM [8] | half-life [9] | Cmax [10] | Vd [11] | inhibition at 10 µM [12] | AUC at 8 h [13] | SMILES
1 | 179 nM |  |  |  |  |  |  |  |  |  |  |  |  | O=C(Nc1ccc(-c2cn[nH]c2)cc1F)C1COc2ccccc2O1 (stereo not drawn)
2 | 56.7 nM | 17 min | 63% | 25% | 40% | 23 min | 28 mL/min/kg | 38% | 28.2 min | 670 nM | 0.7 L/kg | 42% | 1.6 µM·h | COc1ccc2c(c1)CC(C(=O)Nc1cc(F)c(-c3cn[nH]c3)c(F)c1)CO2 (stereo not drawn)
3 |  |  |  | 23% |  |  |  |  |  | 600 nM | 0.8 L/kg |  | 1.5 µM·h | O=C(Nc1cc(F)c(-c2cn[nH]c2)c(F)c1)C1COc2ccccc2C1 (stereo not drawn)
